This data set has as its system MS2 coat protein. Put plainly: apparent Kd, MS2 coat protein; higher = weaker binding; RNA-MaP array; theophylline 2 mM where present. The method in brief: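 In 100 mM Tris-HCl pH 7.5, 80 mM KCl, 4 mM MgCl2, BSA, DTT, yeast tRNA and Tween-20, SNAP-549-labelled MS2 coat protein was titrated from 0.7 or 1.5 nM, doubling to 3 µM, over designs transcribed by stalled E. coli RNA polymerase on Illumina sequencing-chip clusters. This was done first without ligand, then with ligand held constant. After green signal was normalised to red-channel RNA signal and control-cluster median Fmax, the apparent Kd was taken as the median of filtered per-cluster binding-curve fits.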

[1] abbreviates: designed as: OFF switch for theophylline, no ligand.
[2] abbreviates: ligand present: theophylline, designed as: OFF switch for theophylline.
Where [3] appears, read: designed as: ON switch for theophylline, no ligand.
Setting [4] is: ligand present: theophylline, designed as: ON switch for theophylline.

The term apparent Kd denotes a dissociation constant that holds for the conditions of the assay. As for “UGGGCAUACAUGAGGAUCACCCAUGUAGAUACCAGCACUAGCCUGUGCCCUUGGCAGCUAACCGGGUCGAGAACUUAGUGCUCCU”, the “apparent Kd” value is, setting by setting: under setting [1], 11.8 nM; under setting [2], 52.7 nM.

As for “CGGUUUGUGAUGGAUACCAGCAGAGAAAAUGUUUAUCCUGACAUGAGGAUCACCCAUGUGUGCCCUUGGCAGCUGUUGUGGGCUG”, the “apparent Kd” value was 56.2 nM under setting [1] and 75.3 nM under setting [2].

For the sequence “UGCAUCAUAAUCAUGUUGGUGCUAGGUGAUACCAGCAUCGAAAGAUGCCCUUGGCAGCACCAACAUGAGGAUCACCCAUGUAAUA”, the “apparent Kd” value under setting [3] came out at 114 nM and the “apparent Kd” value under setting [4] came to 337 nM.

“AUAACAUGAGGAUCACCCAUGUAGAGUGAUACCAGACUAUGUAAUGUCCCUUGGCAGCACAAGUAAAGUUAUAAAUAAUGAUAGA”: the “apparent Kd” value by setting is: under setting [3], 157 nM; under setting [4], 27.2 nM.

In the case of “GAUGAAGUAACUGAUACCAGUGUACUGACAUGAGGAUCACCCAUGUUGGGUUUUGUUGUACACCCUUGGCAGCAGAAUCUUUAUC”, the “apparent Kd” value turned out to be 52.3 nM under setting [1] and 84.9 nM under setting [2].

Regarding “AUUCCAUUGGUGCAGUUGUUAAAUGGCGAUACCAGCGUGGAAACACGCCCUUGGCAGCGCCAAAACAUGAGGAUCACCCAUGUUA”, the “apparent Kd” value stood at 61 nM under setting [1] and 120 nM under setting [2].

With “ACCUACACGGAAACGUGUAGAAGUAAUGAUACCAGCAUGGAAACAUGCCCUUGGCAGCGUUACAUGAGGAUCACCCAUGUAUGUU”, the “apparent Kd” value was determined as 14.8 nM under setting [1] and 32.4 nM under setting [2].

On to “CUGCCAUGCAGAGAUACCAGUGAGCUCAAAACAUGAGGAUCACCCAUGUAAAUUGCCGAUCACCCUUGGCAGCUCUGCAUGGCAG”, for which the “apparent Kd” value worked out at 9.78 nM under setting [3] and 7.84 nM under setting [4].

Consider “CGAGUUCGCUGAUGGGCUACGUCAGGUGAUACCAGCCACUCCCGCGGCCCUUGGCAGCACAUGAGGAUCACCCAUGUAGAGCUUG”, for which the “apparent Kd” value is, setting by setting: under setting [1], 13.6 nM; under setting [2], 238 nM.

Turning to “UGACAUUGCUCAGAUACCAGACGUGAGGAUCACCCACGUGCCAACAUGAGGAUCACCCAUGUCCCUUGGCAGCUGAGCAAUGUCU”, the “apparent Kd” value under setting [1] stood at 15.7 nM and the “apparent Kd” value under setting [2] worked out at 183 nM.

For “AGCAGUACAACAGAUACCAGACUUUUCAUGCCUUUAAUUACAUGAGGAUCACCCAUGUUUGUCCCUUGGCAGCUGUUGUACUGCA”, the “apparent Kd” value under setting [1] was 41.9 nM and the “apparent Kd” value under setting [2] was 111 nM.

For the sequence “AGCGACAUGCGUGAUACCAGCUACAUGAGGAUCACCCAUGUAAGUAGGAAACUACUGUGUAGCCCUUGGCAGCACAGUGCAUGUC”, the “apparent Kd” value is, setting by setting: under setting [1], 9.48 nM; under setting [2], 26.6 nM.

For “CUAGGAAACUAGUAAGGGUGGUAUAGAGAUACCAGUACAGAAAUGUACCCUUGGCAGCUCACUGCAACAUGAGGAUCACCCAUGU”, the “apparent Kd” value reads like this: under setting [1], 32.3 nM; under setting [2], 102 nM.

For the sequence “UAUAUAAUAACAGAUACCAGCGUGUUAUAAAACAUGAGGAUCACCCAUGUAGUGAUCAAGCGCCCUUGGCAGCUGGUAUUAUAUA”, the “apparent Kd” value runs as follows: under setting [3], 72.2 nM; under setting [4], 146 nM.

As to “GAUACCAUGAUCCUCCUGGUAUCGGCUGAUACCAGCCAGCUGACUGGCCCUUGGCAGCAGCAUACAUGAGGAUCACCCAUGUUAA”, the “apparent Kd” value by setting is: under setting [3], 88.3 nM; under setting [4], 267 nM.

“UUUGAUAGGACAGAUACCAGCGUGUUGUUGAACAUGAGGAUCACCCAUGUAGUGAUCAGGCGCCCUUGGCAGCUGGUUUGUUAGG”: the “apparent Kd” value under setting [3] was 416 nM and the “apparent Kd” value under setting [4] came out at 347 nM.

As to “AGUCUAUGGAGAGAUACCAGUGAGAGCCAUAGACAUGAGGAUCACCCAUGUGACAUGGAUCACCCUUGGCAGCUCAACGAGCUCU”, the “apparent Kd” value reads like this: under setting [3], 126 nM; under setting [4], 20.2 nM.

Regarding “AUGUCGUUGAAUAUAGCGGCUUGGAGUGAUACCAGUAUGAUCCAAUACCCUUGGCAGCAUAACAUGAGGAUCACCCAUGUUCCAG”, the “apparent Kd” value turned out to be 21.3 nM under setting [3] and 31.6 nM under setting [4].

For the origin of these results see the EternaBench riboswitch data.
